Results from ChEMBL document CHEMBL2093137, “WHO-TDR NTD Screening”.
≈ marks a conversion by molar mass, not a printed value.

Columns and labels:
[1] = tested on: Onchocerca lienalis; test: (§1) WHO-TDR: Onchocerciasis; type: functional; parameters: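 at 12.5 µM on microfilariae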
Procedure, shortened: (§2)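 Percent inhibition and IC50 describe activity against microfilariae of Onchocerca ochengi or Onchocerca lienalis, used as animal-pathogen substitutes for the human parasite. The compounds tested made up a 10,000-member diverse library from Life Chemicals.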

[2] = tested on: Plasmodium falciparum K1; test: WHO-TDR: Malaria; type: functional, organism-based, Homo sapiens; conditions: Erythrocyte
Procedure, shortened: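 Values are IC50 figures for antiplasmodial potency. They come from a whole-organism screen of 10,000 diverse Life Chemicals compounds against Plasmodium falciparum K1 growing inside human red blood cells, run by previously published standard procedures.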

[3] = tested on: Trypanosoma cruzi; test: WHO-TDR: Chagas disease; type: functional, organism-based, Homo sapiens; conditions: MRC5
Procedure, shortened: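 Whole-organism screen of a 10,000-compound diverse library from Life Chemicals, filtered for drug-likeness and reactive groups, against intracellular amastigotes of Trypanosoma cruzi Tulahuen CL2 beta-galactosidase strain grown in MRC-5SV2 human lung fibroblast host cells. The assay followed previously published standard procedures, with a reference drug as positive control. Antiparasitic potency is reported as IC50.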

[4] = tested on: Schistosoma mansoni; test: WHO-TDR: Schistosomiasis; type: functional; parameters: concentration or dose not given beside the values
Procedure, shortened: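 Percent inhibition and IC50 describe activity against whole Schistosoma mansoni worms of the Puerto Rican strain, tested as larvae and/or adults. The compounds screened were a diverse set of 10,000 from Life Chemicals, filtered for drug-likeness and reactive groups. Testing followed previously published standard procedures, with a reference drug as positive control.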

[5] = tested on: Leishmania infantum; test: WHO-TDR: Leishmaniasis; type: functional, organism-based, Mus musculus; conditions: Macrophage
Procedure, shortened: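 Values are IC50 figures for antiparasitic potency. They come from a whole-organism screen of a 10,000-compound diverse Life Chemicals library against Leishmania infantum MHOM/MA(BE)/67 amastigotes inside murine peritoneal macrophage host cells.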

[6] = WHO-TDR: Cytotoxicity; type: toxicity, cell-based; conditions: human, MRC5 cells
[7] = tested on: Trypanosoma brucei brucei; test: WHO-TDR: Human African Trypanosomiasis (HAT); type: functional, organism-based; conditions: Squib-427
Procedure, shortened: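 Values are IC50 figures for antiparasitic potency. They come from a whole-organism screen of 10,000 diverse Life Chemicals compounds against bloodstream-form Trypanosoma brucei (Squib 427 strain).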

[8] = tested on: Onchocerca ochengi; test: as §1; type: functional; parameters: concentration or dose not given beside the values; procedure, shortened: as §2;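 note: at 12.5 µM on microfilariae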
[9] = tested on: Brugia malayi; test: WHO-TDR: Lymphatic Filariasis; type: functional; parameters: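 tested at 10 µM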
Procedure, shortened: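 The screening set was a 10,000-compound diverse library from Life Chemicals, filtered for drug-likeness and for reactive groups. It was run against Brugia malayi microfilariae as whole organisms, using previously published standard procedures. Reference drugs acted as positive controls, and activity is reported both as percent inhibition and as IC50.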

| SMILES | IC50 [2] [µg/mL] | IC50 [5] [µg/mL] | IC50 [7] [µg/mL] | % Inhibition [1] [%] | IC50 [3] [µg/mL] | % Inhibition [4] [%] | IC50 [6] [µg/mL] | % Inhibition [8] [%] | % Inhibition [9] [%] |
| --- | --- | --- | --- | --- | --- | --- | --- | --- | --- |
| COc1ccc(S(=O)(=O)NCC(c2cccnc2)N2CCN(Cc3ccccc3)CC2)cc1C (centres undefined) | 1.81 (≈ 3.78 µM) | 7.47 (≈ 15.5 µM) | 5.04 (≈ 10.5 µM) | 0 | 0.835 (≈ 1.74 µM) | 0 | > 14.4 | – | – |
| COc1ccccc1N1CCN(C(CNS(=O)(=O)c2cccs2)c2cccnc2)CC1 (centres undefined) | 6.66 (≈ 14.5 µM) | > 13.8 | > 13.8 | 66.7 | 0.559 (≈ 1.22 µM) | 0 | > 13.8 | – | – |
| O=S(=O)(NCC(c1cccnc1)N1CCN(Cc2ccccc2)CC1)c1ccc(Cl)cc1 (centres undefined) | 2.18 (≈ 4.63 µM) | > 14.1 | > 14.1 | 0 | 0.633 (≈ 1.34 µM) | 0 | > 14.1 | – | – |
| O=C(NCCc1csc(-c2ccccc2)n1)C1CCCC1 | > 9.01 | > 9.01 | 0.152 (≈ 0.506 µM) | 0 | 0.345 (≈ 1.15 µM) | 0 | > 9.01 | – | – |
| O=S(=O)(NCC(c1cccnc1)N1CCN(c2ccccc2F)CC1)c1cc(F)ccc1F (centres undefined) | 4.27 (≈ 8.96 µM) | > 14.3 | 4.74 (≈ 9.95 µM) | 0 | 0.265 (≈ 0.556 µM) | 0 | > 14.3 | – | – |
| O=C(Cc1ccc(Cl)cc1)Nc1cccc(-c2nc3cccnc3s2)c1 | > 11.4 | 0.369 (≈ 0.971 µM) | > 11.4 | 66.7 | > 11.4 | 58.3 | > 11.4 | – | – |
| NC(=O)c1ccc(NC(=O)c2c[nH]c(=O)n(-c3ccc(F)cc3)c2=O)cc1 | > 11 | 0.358 (≈ 0.971 µM) | > 11 | 0 | > 11 | 0 | > 11 | – | – |
| O=C(Nc1nc(-c2ccccn2)cs1)c1cc(Cl)sc1Cl | > 10.7 | > 10.7 | 0.182 (≈ 0.511 µM) | 80 | 0.069 (≈ 0.194 µM) | – | 3.89 (≈ 10.9 µM) | – | – |
| O=C(c1ccccc1)N1CCN(c2ccc(Nc3ccccn3)nn2)CC1 | > 10.8 | 0.35 (≈ 0.971 µM) | > 10.8 | – | > 10.8 | 0 | > 10.8 | 0 | 0 |
| O=C(Nc1ccccc1)N1CCN(c2ccc(Nc3ccccn3)nn2)CC1 | > 11.3 | > 11.3 | > 11.3 | – | > 11.3 | 0 | 11.3 (≈ 30 µM) | 100 | 0 |
| O=C(c1ccc(Cl)cc1Cl)N1CCN(c2ccc(Nc3cccnc3)nn2)CC1 | 7.24 (≈ 16.9 µM) | > 12.9 | > 12.9 | – | 3.7 (≈ 8.63 µM) | 0 | > 12.9 | 100 | 0 |
| O=C(c1ccc(C(F)(F)F)cc1)N1CCN(c2ccc(Nc3cccnc3)nn2)CC1 | > 12.9 | > 12.9 | > 12.9 | – | 3.43 (≈ 8.02 µM) | 0 | 7.94 (≈ 18.5 µM) | 100 | 25 |
| O=S(=O)(c1ccc2ccccc2c1)N1CCN(c2ccc(Nc3cccnc3)nn2)CC1 | > 13.4 | 0.434 (≈ 0.972 µM) | > 13.4 | – | > 13.4 | 0 | > 13.4 | 0 | 0 |
| O=S(=O)(c1cccc(F)c1)N1CCN(c2ccc(Nc3cccnc3)nn2)CC1 | 5.44 (≈ 13.1 µM) | 0.403 (≈ 0.972 µM) | > 12.4 | – | > 12.4 | 0 | 0.937 (≈ 2.26 µM) | 0 | 0 |
| CCCC(=O)N1CCN(c2ccc(Nc3ccncc3)nn2)CC1 | > 9.79 | 0.317 (≈ 0.971 µM) | > 9.79 | – | > 9.79 | 0 | > 9.79 | 0 | 0 |
| COc1cccc(NC(=O)CSc2nc(-c3ccccc3Cl)ns2)c1 | 0.24 (≈ 0.612 µM) | > 11.8 | > 11.8 | 6.7 | > 11.8 | – | > 11.8 | – | – |

Further lines, with some results ahead:

| IC50 [2] [µg/mL] | IC50 [5] [µg/mL] | IC50 [7] [µg/mL] | SMILES | % Inhibition [1] [%] | IC50 [3] [µg/mL] | % Inhibition [4] [%] | IC50 [6] [µg/mL] | % Inhibition [8] [%] | % Inhibition [9] [%] |
| --- | --- | --- | --- | --- | --- | --- | --- | --- | --- |
| 0.78 (≈ 1.58 µM) | > 14.8 | 4.8 (≈ 9.71 µM) | COc1ccccc1N1CCN(C(CNS(=O)(=O)c2c(C)cc(C)cc2C)c2cccnc2)CC1 (centres undefined) | 86.7 | 0.929 (≈ 1.88 µM) | 0 | > 14.8 | – | – |
| > 12.4 | 8.43 (≈ 20.4 µM) | 4.01 (≈ 9.71 µM) | Cc1ccc(S(=O)(=O)NCCNc2ccc(Nc3cccc(C)n3)nn2)c(C)c1 | – | 3.96 (≈ 9.61 µM) | 0 | > 12.4 | 100 | 0 |
| 0.582 (≈ 1.45 µM) | > 12.1 | 4.06 (≈ 10.1 µM) | Cc1cccc(Nc2ccc(NCCNS(=O)(=O)c3ccc(F)cc3)nn2)n1 | – | > 12.1 | 0 | > 12.1 | 100 | 50 |
| 2.41 (≈ 5.65 µM) | 5.4 (≈ 12.7 µM) | 4.14 (≈ 9.71 µM) | Cc1cc(C)c(S(=O)(=O)NCCNc2ccc(Nc3cccc(C)n3)nn2)c(C)c1 | – | 4.46 (≈ 10.5 µM) | 33.3 | 6.74 (≈ 15.8 µM) | 100 | 0 |
| 3.4 (≈ 7.95 µM) | > 12.9 | 5.42 (≈ 12.7 µM) | COc1ccc(C)cc1S(=O)(=O)NCCNc1ccc(Nc2cccc(C)n2)nn1 | – | > 12.9 | 0 | > 12.9 | 100 | 0 |
| 4.32 (≈ 12.3 µM) | > 10.6 | > 10.6 | O=C(NCCNc1ccc(Nc2ccccn2)nn1)c1ccc(F)cc1 | – | > 10.6 | 0 | > 10.6 | 100 | 0 |
| 5.09 (≈ 12.6 µM) | > 12.1 | 6.4 (≈ 15.9 µM) | O=C(NCCNc1ccc(Nc2ccccn2)nn1)c1cccc(C(F)(F)F)c1 | – | > 12.1 | 0 | 10.1 (≈ 25 µM) | 100 | 50 |
| 7.28 (≈ 18.1 µM) | > 12.1 | 11 (≈ 27.5 µM) | O=C(NCCNc1ccc(Nc2ccccn2)nn1)c1ccc(C(F)(F)F)cc1 | – | > 12.1 | 0 | 7.71 (≈ 19.2 µM) | 100 | 50 |
| > 11 | > 11 | 3.66 (≈ 9.95 µM) | O=C(NCCNc1ccc(Nc2ccccn2)nn1)Nc1ccc(F)cc1 | – | > 11 | 0 | > 11 | 100 | 0 |
| > 11.3 | 0.367 (≈ 0.972 µM) | > 11.3 | Cc1cc(C)cc(NC(=O)NCCNc2ccc(Nc3ccccn3)nn2)c1 | – | > 11.3 | 0 | > 11.3 | 100 | 0 |
| > 12.8 | 0.414 (≈ 0.971 µM) | > 12.8 | COc1ccc(S(=O)(=O)N2CCN(c3ccc(Nc4ccccn4)nn3)CC2)cc1 | – | > 12.8 | 16.7 | > 12.8 | 0 | 0 |
| 2.8 (≈ 6.6 µM) | 0.412 (≈ 0.97 µM) | > 12.7 | CCc1ccc(S(=O)(=O)N2CCN(c3ccc(Nc4ccccn4)nn3)CC2)cc1 | – | > 12.7 | 0 | > 12.7 | 0 | 0 |
| > 12.1 | > 12.1 | > 12.1 | Cc1ccc(NC(=O)N2CCN(c3ccc(Nc4cccnc4)nn3)CC2)cc1C | – | > 12.1 | 0 | > 12.1 | 100 | 0 |
| 0.716 (≈ 1.69 µM) | > 12.7 | > 12.7 | Cc1ccc(S(=O)(=O)N2CCN(c3ccc(Nc4cccnc4)nn3)CC2)c(C)c1 | – | 3.91 (≈ 9.21 µM) | 0 | 0.804 (≈ 1.89 µM) | 100 | 0 |
| > 11.5 | > 11.5 | > 11.5 | O=C(NCCNc1ccc(Nc2ccncc2)nn1)Nc1ccc(Cl)cc1 | – | > 11.5 | 0 | > 11.5 | 100 | 0 |
| 9.79 (≈ 22.3 µM) | > 13.2 | > 13.2 | O=S(=O)(NCCNc1ccc(Nc2ccncc2)nn1)c1cc(Cl)ccc1Cl | – | > 13.2 | 0 | > 13.2 | 100 | 0 |
